Target: T1, Prostaglandin G/H synthase 1 (Mus musculus, UniProt P22437)
T1 sequence (P22437 whole entry): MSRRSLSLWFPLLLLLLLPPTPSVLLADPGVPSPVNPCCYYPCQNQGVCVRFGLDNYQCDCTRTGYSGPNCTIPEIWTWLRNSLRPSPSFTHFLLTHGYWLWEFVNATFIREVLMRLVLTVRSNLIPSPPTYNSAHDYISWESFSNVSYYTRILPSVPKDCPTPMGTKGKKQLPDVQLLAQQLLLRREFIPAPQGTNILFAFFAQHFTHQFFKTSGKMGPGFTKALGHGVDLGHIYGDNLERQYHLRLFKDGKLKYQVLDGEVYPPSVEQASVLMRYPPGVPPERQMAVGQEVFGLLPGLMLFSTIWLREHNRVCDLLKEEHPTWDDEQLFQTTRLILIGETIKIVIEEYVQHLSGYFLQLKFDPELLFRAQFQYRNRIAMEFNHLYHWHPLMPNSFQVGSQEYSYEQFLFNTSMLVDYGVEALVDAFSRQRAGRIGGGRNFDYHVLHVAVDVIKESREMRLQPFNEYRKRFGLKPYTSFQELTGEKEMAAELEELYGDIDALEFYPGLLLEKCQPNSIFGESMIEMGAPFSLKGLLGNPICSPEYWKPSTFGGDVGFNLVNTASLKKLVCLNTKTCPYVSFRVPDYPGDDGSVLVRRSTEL
Assay: In vitro inhibitory activity against prostaglandin G/H synthase 1 using mouse peritoneal macrophage method
Procedure, shortened: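 Freshly harvested mouse peritoneal macrophages were the enzyme source. Cells were preincubated 10 min at 37 °C with inhibitor in DMSO, then stimulated with calcium ionophore A23187 for 10 min. The reaction was stopped with indomethacin in 0.1% BSA buffer and centrifuged, and supernatant TXB₂ was measured by ELISA.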

For `CC1(C)OC(c2ccc(S(N)(=O)=O)cc2)=C(c2ccco2)C1=O`, the IC50 was > 29.9 µM.
